Results reported in the M2OR odorant receptor database.

Columns and labels:
OR5K1 (Homo sapiens) = target: T1, OR5K1 (Homo sapiens) (UniProt Q8NHB7); details: stereoisomer not certain
T1 sequence (whole entry): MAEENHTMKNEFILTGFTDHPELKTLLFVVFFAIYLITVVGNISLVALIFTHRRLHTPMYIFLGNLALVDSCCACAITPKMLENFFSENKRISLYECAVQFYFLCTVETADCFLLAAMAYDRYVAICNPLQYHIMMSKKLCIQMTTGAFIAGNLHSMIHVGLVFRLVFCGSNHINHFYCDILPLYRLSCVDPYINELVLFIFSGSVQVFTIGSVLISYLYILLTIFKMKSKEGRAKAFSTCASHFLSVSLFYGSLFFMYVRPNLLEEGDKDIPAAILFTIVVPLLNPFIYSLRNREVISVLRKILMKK
In short: (§1)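 Whether a receptor–molecule pair is responsive (active) rests on the original authors' judgment that its measured signal was statistically different from baseline. Pairs without that judgment are non-responsive (inactive). Sources used varied assay methods, commonly transient luciferase assays in mammalian cell lines.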

OR5M3 (Homo sapiens) = target: T2, OR5M3 (Homo sapiens) (UniProt Q8NGP4); details: stereoisomer not certain
T2 sequence (whole entry): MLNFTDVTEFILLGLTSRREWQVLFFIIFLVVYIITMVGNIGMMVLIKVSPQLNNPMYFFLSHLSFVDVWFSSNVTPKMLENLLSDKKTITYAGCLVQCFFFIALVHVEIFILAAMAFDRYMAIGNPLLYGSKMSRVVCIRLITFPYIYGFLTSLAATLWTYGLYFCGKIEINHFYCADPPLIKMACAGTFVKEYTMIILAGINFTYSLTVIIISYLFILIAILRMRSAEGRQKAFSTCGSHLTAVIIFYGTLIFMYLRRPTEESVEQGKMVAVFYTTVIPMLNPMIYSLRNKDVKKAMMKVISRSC
In short: as §1
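Note: active if original authors judged signal statistically different from baseline.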

In the case of `CC(=O)C(C)O` (configuration not stated), the “odorant receptor agonist call” value (OR5K1 (Homo sapiens)) is reported as “inactive” and the “odorant receptor agonist call” value (OR5M3 (Homo sapiens)) is reported as “inactive”.

For `C=CCSC`, the “odorant receptor agonist call” value (OR5K1 (Homo sapiens)) was “inactive” and the “odorant receptor agonist call” value (OR5M3 (Homo sapiens)) was “inactive”.

With `CC(C)=CC1CC(C)CCO1` (configuration not stated) the “odorant receptor agonist call” value (OR5K1 (Homo sapiens)) was “inactive” and the “odorant receptor agonist call” value (OR5M3 (Homo sapiens)) was “inactive”.

`CCCCCCC=CC=O` was tested, and the “odorant receptor agonist call” value (OR5K1 (Homo sapiens)) was “inactive” and the “odorant receptor agonist call” value (OR5M3 (Homo sapiens)) was “inactive”.

With `CCC(S)C(C)=O` (configuration not stated) the “odorant receptor agonist call” value (OR5K1 (Homo sapiens)) was “inactive” and the “odorant receptor agonist call” value (OR5M3 (Homo sapiens)) was “inactive”.

In the case of `CCOC(=O)CC(C)C`, the “odorant receptor agonist call” value (OR5K1 (Homo sapiens)) is reported as “inactive” and the “odorant receptor agonist call” value (OR5M3 (Homo sapiens)) is reported as “inactive”.
